According to ChEMBL document CHEMBL1152541, “Staurosporine tethered peptide ligands that target cAMP-dependent protein kinase (PKA): optimization and selectivity profiling” (Bioorg Med Chem, 2009):
Active and inactive are the calls of the source. No cut-off for these calls is given here. *1 amine or outer side, *2 acyl side, *3 side chain or, on linkers, in order; H or OH if unused. Where a SMILES comes first, the peptide text is derived from it. Bridges are numbered along the chain shown (N, C = ends). [ ]: non-standard residue; d: D form. The star is where a group is joined. Staurosporine = CO[C@@H]1[C@H](N(C)*)C[C@H]2O[C@]1(C)n1c3ccccc3c3c4c(c5c6ccccc6n2c5c31)C(=O)NC4; Suc = O=C(CCC(=O)[*:2])[*:1]; Dap = NC[C@H](N)C(=O)O; βAla = NCCC(=O)O

How the values were obtained:
[1] = target: Cyclin-dependent kinase 2 (Homo sapiens) (UniProt P24941); test: Ratio of compound to staurosporine binding affinity to human CDK2 in presence of DTT
[2] = target: Angiopoietin-1 receptor (Homo sapiens) (UniProt Q02763); test: Binding affinity to human TIE2 at 500 nM by cell-based competition binding assay relative to control in presence of DTT
Sequence of Angiopoietin-1 receptor (Homo sapiens) (Q02763 whole entry): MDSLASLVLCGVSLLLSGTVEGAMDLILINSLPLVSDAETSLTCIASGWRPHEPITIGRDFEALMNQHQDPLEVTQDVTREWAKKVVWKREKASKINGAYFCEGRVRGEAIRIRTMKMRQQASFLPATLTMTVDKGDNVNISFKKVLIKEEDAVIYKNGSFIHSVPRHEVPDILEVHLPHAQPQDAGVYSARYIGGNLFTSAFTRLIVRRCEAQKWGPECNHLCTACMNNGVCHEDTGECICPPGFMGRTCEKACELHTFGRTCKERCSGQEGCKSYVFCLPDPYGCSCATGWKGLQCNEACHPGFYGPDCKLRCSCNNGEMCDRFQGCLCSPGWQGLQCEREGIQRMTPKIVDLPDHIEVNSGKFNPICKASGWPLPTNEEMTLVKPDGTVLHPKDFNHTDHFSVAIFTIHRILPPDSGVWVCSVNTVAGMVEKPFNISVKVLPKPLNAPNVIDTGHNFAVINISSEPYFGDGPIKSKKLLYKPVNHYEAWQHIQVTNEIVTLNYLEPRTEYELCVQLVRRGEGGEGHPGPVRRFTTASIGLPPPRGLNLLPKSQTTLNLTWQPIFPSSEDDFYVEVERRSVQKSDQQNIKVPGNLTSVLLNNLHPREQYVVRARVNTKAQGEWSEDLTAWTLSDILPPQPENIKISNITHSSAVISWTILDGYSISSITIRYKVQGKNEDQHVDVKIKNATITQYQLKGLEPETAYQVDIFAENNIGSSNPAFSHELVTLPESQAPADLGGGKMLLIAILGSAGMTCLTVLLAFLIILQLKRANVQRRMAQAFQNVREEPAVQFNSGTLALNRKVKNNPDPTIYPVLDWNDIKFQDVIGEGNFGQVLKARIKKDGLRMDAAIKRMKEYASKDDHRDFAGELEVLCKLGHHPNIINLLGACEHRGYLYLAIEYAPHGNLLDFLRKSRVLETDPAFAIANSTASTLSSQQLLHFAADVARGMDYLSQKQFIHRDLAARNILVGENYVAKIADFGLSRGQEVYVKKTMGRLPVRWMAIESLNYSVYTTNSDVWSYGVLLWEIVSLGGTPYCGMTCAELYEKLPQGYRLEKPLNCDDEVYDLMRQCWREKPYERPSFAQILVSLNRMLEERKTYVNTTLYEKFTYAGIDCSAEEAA

[3] = target: RAF proto-oncogene serine/threonine-protein kinase (Homo sapiens) (UniProt P04049); test: Binding affinity to human RAF1 at 500 nM by cell-based competition binding assay relative to control in presence of DTT
[4] = target: Non-receptor tyrosine-protein kinase TYK2 (Homo sapiens) (UniProt P29597); test: Binding affinity to human TYK2 kinase domain 2 at 500 nM by cell-based competition binding assay relative to control in presence of DTT
Sequence of Non-receptor tyrosine-protein kinase TYK2 (Homo sapiens) (P29597 whole entry, the tested form may be a part): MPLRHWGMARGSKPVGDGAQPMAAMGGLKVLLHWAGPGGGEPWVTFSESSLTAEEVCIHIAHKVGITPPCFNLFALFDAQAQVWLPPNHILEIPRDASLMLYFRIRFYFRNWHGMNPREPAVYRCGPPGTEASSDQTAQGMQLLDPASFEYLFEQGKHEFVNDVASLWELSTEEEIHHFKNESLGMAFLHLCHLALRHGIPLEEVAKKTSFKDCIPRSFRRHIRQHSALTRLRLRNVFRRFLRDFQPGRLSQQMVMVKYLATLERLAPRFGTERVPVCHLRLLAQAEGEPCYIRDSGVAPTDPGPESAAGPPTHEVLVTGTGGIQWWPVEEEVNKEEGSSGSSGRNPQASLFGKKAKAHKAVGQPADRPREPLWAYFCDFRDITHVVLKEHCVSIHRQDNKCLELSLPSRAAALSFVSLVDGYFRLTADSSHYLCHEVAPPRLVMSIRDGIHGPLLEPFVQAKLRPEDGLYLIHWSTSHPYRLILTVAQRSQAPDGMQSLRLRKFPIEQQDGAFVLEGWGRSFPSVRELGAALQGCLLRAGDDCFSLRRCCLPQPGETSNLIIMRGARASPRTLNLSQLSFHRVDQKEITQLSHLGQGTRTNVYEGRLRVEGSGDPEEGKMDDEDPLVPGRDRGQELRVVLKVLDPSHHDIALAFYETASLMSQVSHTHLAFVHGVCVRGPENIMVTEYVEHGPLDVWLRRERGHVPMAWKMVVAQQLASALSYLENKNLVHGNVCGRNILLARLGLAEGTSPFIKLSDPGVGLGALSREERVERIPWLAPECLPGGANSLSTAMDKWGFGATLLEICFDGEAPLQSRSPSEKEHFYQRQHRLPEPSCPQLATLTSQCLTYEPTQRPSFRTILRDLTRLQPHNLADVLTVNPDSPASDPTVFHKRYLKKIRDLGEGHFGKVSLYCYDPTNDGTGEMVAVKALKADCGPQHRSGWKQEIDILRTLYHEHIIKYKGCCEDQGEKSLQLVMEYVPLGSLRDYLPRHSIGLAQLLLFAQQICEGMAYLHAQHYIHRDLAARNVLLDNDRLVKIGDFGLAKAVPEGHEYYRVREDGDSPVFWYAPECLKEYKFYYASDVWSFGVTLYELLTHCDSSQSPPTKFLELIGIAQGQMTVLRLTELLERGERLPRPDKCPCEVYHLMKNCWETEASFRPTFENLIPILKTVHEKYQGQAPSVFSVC

[5] = target: T1, TGF-beta receptor type-1 (Homo sapiens) (UniProt P36897); test: Binding affinity to human TGFBR1 at 500 nM by cell-based competition binding assay relative to control in presence of DTT
T1 sequence (whole entry): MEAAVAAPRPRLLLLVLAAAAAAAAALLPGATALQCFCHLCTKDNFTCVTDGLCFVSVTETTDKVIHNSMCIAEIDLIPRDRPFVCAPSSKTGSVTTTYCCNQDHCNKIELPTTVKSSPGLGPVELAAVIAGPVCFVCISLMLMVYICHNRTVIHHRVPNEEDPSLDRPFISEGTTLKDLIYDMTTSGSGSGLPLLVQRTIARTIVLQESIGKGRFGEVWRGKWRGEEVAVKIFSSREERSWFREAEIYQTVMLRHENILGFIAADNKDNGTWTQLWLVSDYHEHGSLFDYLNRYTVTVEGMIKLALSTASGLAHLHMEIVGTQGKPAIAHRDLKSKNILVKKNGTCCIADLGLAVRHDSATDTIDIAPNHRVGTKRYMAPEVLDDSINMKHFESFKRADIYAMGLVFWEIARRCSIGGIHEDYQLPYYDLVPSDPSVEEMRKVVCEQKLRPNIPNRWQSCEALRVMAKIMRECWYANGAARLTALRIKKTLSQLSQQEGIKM

[6] = target: Mitogen-activated protein kinase 3 (Homo sapiens) (UniProt P27361); test: Binding affinity to human ERK1 at 200 nM by cell-based competition binding assay relative to control in presence of DTT
Sequence of Mitogen-activated protein kinase 3 (Homo sapiens) (P27361 whole entry): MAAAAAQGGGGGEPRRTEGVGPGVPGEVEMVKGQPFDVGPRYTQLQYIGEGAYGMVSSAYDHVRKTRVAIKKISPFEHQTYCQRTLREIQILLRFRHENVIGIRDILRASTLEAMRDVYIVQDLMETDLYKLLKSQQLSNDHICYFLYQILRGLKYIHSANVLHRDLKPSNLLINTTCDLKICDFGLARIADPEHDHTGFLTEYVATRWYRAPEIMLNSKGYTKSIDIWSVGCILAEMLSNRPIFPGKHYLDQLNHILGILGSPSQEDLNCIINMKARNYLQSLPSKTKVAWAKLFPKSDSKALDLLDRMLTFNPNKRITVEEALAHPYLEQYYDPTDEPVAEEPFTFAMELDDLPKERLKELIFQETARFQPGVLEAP
How it was run: (§1)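 Commercial (Ambit) competitive kinase-binding panel of 90 kinases measured the binding profile. Run under reducing conditions of 7.5 mM DTT. Binding is expressed relative to control.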

[7] = target: Macrophage colony-stimulating factor 1 receptor (Homo sapiens) (UniProt P07333); test: Binding affinity to human CSF1R at 200 nM by cell-based competition binding assay relative to control in presence of DTT; how it was run: as §1
Sequence of Macrophage colony-stimulating factor 1 receptor (Homo sapiens) (P07333 whole entry): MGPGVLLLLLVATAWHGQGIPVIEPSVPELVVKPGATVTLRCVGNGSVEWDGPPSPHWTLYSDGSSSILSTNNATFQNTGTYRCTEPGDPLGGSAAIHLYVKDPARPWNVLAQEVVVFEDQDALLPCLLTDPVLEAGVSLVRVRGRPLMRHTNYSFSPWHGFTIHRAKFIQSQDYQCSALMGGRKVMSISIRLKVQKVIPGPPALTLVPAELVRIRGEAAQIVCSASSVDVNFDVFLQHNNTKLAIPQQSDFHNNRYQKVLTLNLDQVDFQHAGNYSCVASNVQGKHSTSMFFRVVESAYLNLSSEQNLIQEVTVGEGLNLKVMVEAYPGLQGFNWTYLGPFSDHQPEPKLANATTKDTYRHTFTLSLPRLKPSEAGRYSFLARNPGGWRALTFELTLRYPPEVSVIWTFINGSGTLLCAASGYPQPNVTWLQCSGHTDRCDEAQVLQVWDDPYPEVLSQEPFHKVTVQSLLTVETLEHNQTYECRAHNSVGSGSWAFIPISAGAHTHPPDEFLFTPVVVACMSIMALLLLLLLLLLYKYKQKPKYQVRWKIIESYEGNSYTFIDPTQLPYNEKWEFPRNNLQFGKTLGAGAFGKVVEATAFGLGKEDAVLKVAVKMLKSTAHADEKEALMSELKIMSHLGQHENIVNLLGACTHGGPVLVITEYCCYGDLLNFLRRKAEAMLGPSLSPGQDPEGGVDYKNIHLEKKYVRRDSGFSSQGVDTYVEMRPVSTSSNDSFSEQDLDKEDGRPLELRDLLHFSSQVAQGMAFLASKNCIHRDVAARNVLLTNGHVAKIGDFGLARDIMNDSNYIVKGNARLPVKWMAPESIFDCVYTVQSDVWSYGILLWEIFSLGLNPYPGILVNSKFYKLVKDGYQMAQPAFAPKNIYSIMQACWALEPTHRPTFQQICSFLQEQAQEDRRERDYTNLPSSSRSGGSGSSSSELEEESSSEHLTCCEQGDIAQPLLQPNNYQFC

[8] = target: cAMP-dependent protein kinase catalytic subunit alpha (Homo sapiens) (UniProt P17612); test: Binding affinity to human PKACalpha at 200 nM by cell-based competition binding assay relative to control in presence of DTT
[9] = target: Platelet-derived growth factor receptor alpha (Homo sapiens) (UniProt P16234); test: Binding affinity to human PDGFRalpha at 200 nM by cell-based competition binding assay relative to control in presence of DTT
Sequence of Platelet-derived growth factor receptor alpha (Homo sapiens) (P16234 whole entry): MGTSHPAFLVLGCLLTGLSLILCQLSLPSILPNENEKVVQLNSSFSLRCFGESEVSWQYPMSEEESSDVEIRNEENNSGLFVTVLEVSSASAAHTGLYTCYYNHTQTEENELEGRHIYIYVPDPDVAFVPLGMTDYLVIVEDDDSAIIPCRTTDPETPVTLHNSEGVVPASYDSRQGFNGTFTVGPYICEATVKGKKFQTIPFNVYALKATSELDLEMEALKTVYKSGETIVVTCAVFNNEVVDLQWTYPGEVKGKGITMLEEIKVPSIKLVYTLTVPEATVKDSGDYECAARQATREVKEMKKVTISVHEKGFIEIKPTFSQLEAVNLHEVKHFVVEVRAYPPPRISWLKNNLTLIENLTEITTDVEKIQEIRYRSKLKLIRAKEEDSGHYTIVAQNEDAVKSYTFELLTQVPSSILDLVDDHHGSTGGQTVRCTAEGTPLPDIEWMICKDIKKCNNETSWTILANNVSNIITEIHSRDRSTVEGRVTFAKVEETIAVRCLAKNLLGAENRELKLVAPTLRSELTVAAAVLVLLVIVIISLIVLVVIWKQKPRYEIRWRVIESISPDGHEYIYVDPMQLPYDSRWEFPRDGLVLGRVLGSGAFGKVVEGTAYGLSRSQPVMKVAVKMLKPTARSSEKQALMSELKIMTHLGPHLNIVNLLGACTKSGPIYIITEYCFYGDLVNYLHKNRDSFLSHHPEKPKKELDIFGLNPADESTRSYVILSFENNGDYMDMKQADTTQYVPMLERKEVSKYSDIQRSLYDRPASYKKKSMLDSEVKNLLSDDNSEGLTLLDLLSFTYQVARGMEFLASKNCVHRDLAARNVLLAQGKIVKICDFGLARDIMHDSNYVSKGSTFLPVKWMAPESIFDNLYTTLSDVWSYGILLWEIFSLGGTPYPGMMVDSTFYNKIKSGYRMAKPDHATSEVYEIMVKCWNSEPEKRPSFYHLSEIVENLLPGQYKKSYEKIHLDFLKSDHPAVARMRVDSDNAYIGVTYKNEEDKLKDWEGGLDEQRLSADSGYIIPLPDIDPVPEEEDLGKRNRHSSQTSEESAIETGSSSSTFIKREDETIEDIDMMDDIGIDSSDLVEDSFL

[10] = Inhibition of PKA assessed as [gamma-32P]ATP labeling of kemptide at 33 to 100 nM by liquid scintillation counting in presence of DTT
[11] = target: ALK tyrosine kinase receptor (Homo sapiens) (UniProt Q9UM73); test: Binding affinity to human ALK at 50 nM by cell-based competition binding assay relative to control in presence of DTT
How it was run: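 Kinase binding profiling ran on a commercial (Ambit) competitive binding screen against a panel of 90 kinases. The screen used reducing conditions with 7.5 mM DTT. To withstand the DTT, the bivalent ligand was tested as its amide isostere, with the disulfide replaced. A staurosporine derivative carrying a 3 β-alanine linker was run as the reference compound.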

[12] = target: Dual specificity mitogen-activated protein kinase kinase 1 (Homo sapiens) (UniProt Q02750); test: Binding affinity to human MEK1 at 50 nM by cell-based competition binding assay relative to control in presence of DTT
How it was run: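 Kinase binding profile from a commercial panel of 90 kinases, run as a competitive binding assay. The panel was screened under reducing conditions of 7.5 mM DTT. Signal was compared with the untreated control.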

[13] = target: T2, Serine/threonine-protein kinase PLK4 (Homo sapiens) (UniProt O00444); test: Binding affinity to human PLK4 at 50 nM by cell-based competition binding assay relative to control in presence of DTT
T2 sequence (whole entry): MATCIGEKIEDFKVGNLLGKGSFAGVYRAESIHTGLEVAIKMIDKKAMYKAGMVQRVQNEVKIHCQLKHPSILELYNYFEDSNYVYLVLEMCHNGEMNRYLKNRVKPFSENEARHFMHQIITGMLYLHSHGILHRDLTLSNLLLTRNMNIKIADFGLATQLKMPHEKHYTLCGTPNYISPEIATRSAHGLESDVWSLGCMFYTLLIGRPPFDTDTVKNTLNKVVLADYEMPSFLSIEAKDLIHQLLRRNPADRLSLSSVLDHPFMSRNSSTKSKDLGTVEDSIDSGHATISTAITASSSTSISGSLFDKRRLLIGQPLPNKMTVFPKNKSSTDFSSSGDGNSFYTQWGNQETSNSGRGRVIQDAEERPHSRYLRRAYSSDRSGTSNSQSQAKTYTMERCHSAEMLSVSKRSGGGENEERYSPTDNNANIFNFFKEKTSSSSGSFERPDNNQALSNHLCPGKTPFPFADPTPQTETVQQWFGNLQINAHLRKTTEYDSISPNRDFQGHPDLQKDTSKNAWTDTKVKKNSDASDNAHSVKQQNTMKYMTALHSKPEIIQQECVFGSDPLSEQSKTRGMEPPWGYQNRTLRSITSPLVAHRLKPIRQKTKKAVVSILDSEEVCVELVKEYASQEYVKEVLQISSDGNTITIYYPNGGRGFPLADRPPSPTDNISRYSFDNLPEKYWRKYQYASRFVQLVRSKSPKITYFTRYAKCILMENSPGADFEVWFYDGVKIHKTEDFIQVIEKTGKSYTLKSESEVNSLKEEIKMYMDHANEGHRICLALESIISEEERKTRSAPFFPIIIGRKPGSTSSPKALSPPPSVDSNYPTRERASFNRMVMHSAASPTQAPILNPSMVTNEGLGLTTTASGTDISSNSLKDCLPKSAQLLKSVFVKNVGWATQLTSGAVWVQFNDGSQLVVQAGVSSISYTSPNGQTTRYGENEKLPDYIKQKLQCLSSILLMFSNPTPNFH

Selectivity ratio [1] | Activity [2] [%] | Activity [3] [%] | Activity [4] [%] | Activity [5] [%] | Activity [6] [%] | Activity [7] [%] | Activity [8] [%] | Activity [9] [%] | inhibition [10] | Activity [11] [%] | Activity [12] [%] | Activity [13] [%] | SMILES
50 | 38 | 73 | 19 | 75 | – | – | – | – | – | – | – | – | CO[C@@H]1[C@H](N(C)C(=O)CCC(=O)NCCC(=O)NCCC(=O)NCCC(N)=O)C[C@H]2O[C@]1(C)n1c3ccccc3c3c4c(c5c6ccccc6n2c5c31)C(=O)NC4
– | – | – | – | – | 100 | 44 | 19 | 41 | inactive | – | – | – | CO[C@@H]1[C@H](N(C)C(=O)CCC(=O)NCCC(=O)NCCC(=O)NCCC(=O)NCCC(=O)NCCC(=O)NCCC(=O)NCCC(=O)N[C@H]2CSSC[C@@H](C(=O)NCC(N)=O)NC(=O)CNC(=O)[C@H](Cc3ccccc3)NC(=O)[C@H](C(C)C)NC(=O)[C@H](CCCNC(=N)N)NC(=O)[C@H](Cc3ccccc3)NC(=O)[C@H](C(C)C)NC2=O)C[C@H]2O[C@]1(C)n1c3ccccc3c3c4c(c5c6ccccc6n2c5c31)C(=O)NC4 ({Staurosporine-Suc-βAla-βAla-βAla-βAla-βAla-βAla-βAla}-CVFRVFGCG-NH2; disulfide 1-8)
– | – | – | – | – | – | – | – | – | Active | 92 | 95 | 5.7 | CO[C@@H]1[C@H](N(C)C(=O)CCC(=O)NCCC(=O)NCCC(=O)NCCC(=O)NCCC(=O)NCCC(=O)NCCC(=O)NCCC(=O)N[C@H]2CNC(=O)C[C@@H](C(N)=O)NC(=O)CNC(=O)[C@H](Cc3ccccc3)NC(=O)[C@H](C(C)C)NC(=O)[C@H](CCCNC(=N)N)NC(=O)[C@H](Cc3ccccc3)NC(=O)[C@H](C(C)C)NC2=O)C[C@H]2O[C@]1(C)n1c3ccccc3c3c4c(c5c6ccccc6n2c5c31)C(=O)NC4 ({Staurosporine-Suc-βAla-βAla-βAla-βAla-βAla-βAla-βAla}-[Dap]VFRVFGD-NH2; lactam 1-8)
